Test [1] relates to THP-1. Kind of test: Immunostimulatory activity in human THP-1 cells assessed as increase in LPS-induced ICAM-1 expression at 20 uM preincubated for 1 hr followed by LPS stimulation for 20 hrs by flow cytometry analysis. In kind it is functional, cell-based. To be noted: time 21.0 hrs. The method, boiled down:
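Undifferentiated THP-1 monocytes (0.5×10^6/well, pre-cultured 24 h) pretreated 1 h with peptide (range 0.1–32 µM), then LPS 0.1 µg/mL added for 20 h. Cells pelleted, PBS-washed, resuspended in PBS with 0.1% BSA; ICAM-1 measured by flow cytometry.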

For test [2], the system named is THP-1. Kind of test: Immunostimulatory activity in human THP-1 macrophage assessed as increase in TNF-alpha production at 30 uM incubated for 24 hrs by ELISA. In kind it is functional, cell-based. The method, boiled down:
(§1)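 THP-1 monocytes (0.5×10^6) differentiated 48 h with PMA 20 ng/mL, PBS-washed, held 3 h in serum-free medium, then stimulated 24 h with peptide at 1, 15 or 30 µM. TNF-α in culture supernatants (stored −80 °C) measured by ELISA at 450 nm with 540 nm correction against a 2nd-order polynomial standard curve; mean of two experiments ± SEM; one-way ANOVA.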

Test [3] deals with THP-1. Kind of test: Immunostimulatory activity in human THP-1 cells assessed as increase in ICAM-1 expression level at 20 uM incubated for 21 hrs by flow cytometry analysis. In kind it is functional, cell-based. The method, boiled down: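 THP-1 monocytes in RPMI-1640 with 10% heat-inactivated FBS and 1% antibiotic/antimycotic, 5% CO2, 37 °C. 0.5×10^6 cells/well pre-cultured 24 h, then exposed to 20 µM peptide for 21 h. Cells centrifuged, PBS-washed, resuspended in PBS/0.1% BSA, stained with PE anti-CD54 antibody; flow cytometry read-out of ICAM-1.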

The subject of test [4] is THP-1. The test is described as follows: Immunostimulatory activity in human THP-1 macrophage assessed as increase in TNF-alpha production at 15 uM incubated for 24 hrs by ELISA. Format: functional. The method, boiled down: as §1
The subject of test [5] is THP-1. The test is described as follows: Immunostimulatory activity in human THP-1 macrophage assessed as increase in LPS-induced ICAM-1 expression by measuring mean fluorescence intensity at 20 uM preincubated for 1 hr followed by LPS stimulation for 20 hrs by flow cytometry analysis (reference value: 602.95). In kind it is functional. To be noted: time 21 hrs.

Structures are written as SMILES. The source made the active and inactive calls. No cut-off for these calls is given here.

Consider nine compounds from ChEMBL document CHEMBL4732048, “Amphiphilic desmuramyl peptides for the rational design of new vaccine adjuvants: Synthesis, in vitro modulation of inflammatory response and molecular docking studies” (2021).

`CCCCCCNC(=O)CC[C@@H](NC(=O)[C@H](C)NC(=O)COc1cccc(NCCCO)c1)C(N)=O`: the result in test [1] was Active. The result in test [2] and in test [3] was inactive. In test [4], the Activity was determined as 3622 pg/mL.

For `CCCCCCNC(=O)CC[C@@H](NC(=O)[C@H](C)NC(=O)COc1cccc(N(CCO)C(=O)CCC)c1)C(N)=O`, in test [1], the outcome was Active. Also, the result in test [2] and in test [3] was inactive. Moreover, the Activity in test [4] is 2806 pg/mL.

As for `CCCCCCNC(=O)CC[C@@H](NC(=O)[C@H](C)NC(=O)COc1cccc(N(CCCO)C(C)=O)c1)C(N)=O`, the result in test [1] was Active. Further, the result in test [2] and in test [3] was inactive. Besides, in test [4], the Activity was 2902 pg/mL.

For `CCCCCCNC(=O)CC[C@@H](NC(=O)[C@H](C)NC(=O)COc1cccc(N(CCCO)CCCO)c1)C(N)=O`, the outcome in test [1] was Active. The result in test [2] and in test [3] was inactive. Also, the Activity in test [4] was 3306 pg/mL.

As to `CCCCCCNC(=O)CC[C@@H](NC(=O)[C@H](C)NC(=O)COc1cccc(N(CCCO)C(=O)CCC)c1)C(N)=O`, in test [1], the result was Active. Also, the result in test [2] and in test [3] was inactive. Besides, the Activity in test [4] came to 3105 pg/mL. In addition, in test [5], the Flu intensity turned out to be 905.38.

Turning to `CCCCCCNC(=O)CC[C@@H](NC(=O)[C@H](C)NC(=O)COc1cccc(NCCO)c1)C(N)=O`, in test [1], the outcome was Active. Moreover, the result in test [2] and in test [3] was inactive. In addition, the Activity in test [4] is 3226 pg/mL.

In the case of `CCCCCCNC(=O)CC[C@@H](NC(=O)[C@H](C)NC(=O)COc1cccc(N(CCO)C(C)=O)c1)C(N)=O`, the result in test [1] was Active. Besides, the outcome in test [2] and in test [3] was inactive. The Activity in test [4] was found to be 3342 pg/mL.

With `CCCCCCNC(=O)CC[C@@H](NC(=O)[C@H](C)NC(=O)COc1cccc(N(CCO)CCO)c1)C(N)=O`, in test [1], the outcome was Active. The result in test [2] and in test [3] was inactive. The Activity in test [4] amounted to 3111 pg/mL.

Consider `CCCCOC(=O)[C@@H](CCC(N)=O)NC(=O)[C@H](C)NC(=O)[C@@H](C)O[C@H]1[C@H](O)[C@@H](CO)O[C@H](O)[C@@H]1NC(C)=O`, for which the outcome in test [3] was inactive. Also, the Activity in test [4] came to 2694 pg/mL. Moreover, the Flu intensity in test [5] was found to be 1436.05.
